Experiments:
Rattus norvegicus [1] = assay: Antiinflammatory activity in Sprague-Dawley/Wistar rat assessed as decrease in carrageenan-induced hyperalgesia at 20 mg/kg, po administered 4 hrs after carrageenan-challenge measured after 30 mins (reference value: 34.8 +/- 3.0 g); assay type: functional
Aorta = assay: Vasorelaxant activity in Wistar rat endothelium-removed thoracic aortic rings assessed as reduction of KCl-induced vasoconstriction treated after KCl-challenge; assay type: functional, tissue-based
In short: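 Thoracic aortic rings from male Wistar rats (250-350 g), endothelium removed by rubbing; removal confirmed as <10% relaxation to ACh 10 µM in KCl 30 mM-contracted rings. Rings contracted with KCl 30 mM; at plateau, 3-fold increasing compound concentrations (1 nM-10 µM) added. Isometric tension recorded. Emax given as % of KCl tone; pIC50 as -log molar concentration halving that tone. 6-10 experiments; also run with ODQ 1 µM.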

Rattus norvegicus [2] = assay: Antiinflammatory activity in Sprague-Dawley/Wistar rat assessed as decrease in carrageenan-induced hyperalgesia at 10 mg/kg, po administered 4 hrs after carrageenan-challenge measured after 120 mins (reference value: 31.4 +/- 3.7 g); assay type: functional
[3] = molecular target: Prostaglandin G/H synthase 1 (Homo sapiens, UniProt P23219); assay: Inhibition of COX1 in human whole blood assessed as reduction in TXB2 generation
In short: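 Clotting assay in whole blood from three healthy volunteers with no NSAID for 2 weeks. Compounds in DMSO were added at 0.1-300 µM final. Blood clotted in glass tubes at 37 °C for 1 h. Serum TXB2 was measured by RIA as a reflection of platelet COX-1 activity driven by endogenous thrombin.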

[4] = molecular target: T1, Prostaglandin G/H synthase 1 (Mus musculus, UniProt P22437); assay: Inhibition of arachidonic acid-induced COX1 activity in mouse J774 cells assessed as decrease in PGE2 levels incubated for 15 mins prior to arachidonic acid-challenge measured after 30 mins by RIA; assay type: cell-based
T1 sequence (P22437 whole entry): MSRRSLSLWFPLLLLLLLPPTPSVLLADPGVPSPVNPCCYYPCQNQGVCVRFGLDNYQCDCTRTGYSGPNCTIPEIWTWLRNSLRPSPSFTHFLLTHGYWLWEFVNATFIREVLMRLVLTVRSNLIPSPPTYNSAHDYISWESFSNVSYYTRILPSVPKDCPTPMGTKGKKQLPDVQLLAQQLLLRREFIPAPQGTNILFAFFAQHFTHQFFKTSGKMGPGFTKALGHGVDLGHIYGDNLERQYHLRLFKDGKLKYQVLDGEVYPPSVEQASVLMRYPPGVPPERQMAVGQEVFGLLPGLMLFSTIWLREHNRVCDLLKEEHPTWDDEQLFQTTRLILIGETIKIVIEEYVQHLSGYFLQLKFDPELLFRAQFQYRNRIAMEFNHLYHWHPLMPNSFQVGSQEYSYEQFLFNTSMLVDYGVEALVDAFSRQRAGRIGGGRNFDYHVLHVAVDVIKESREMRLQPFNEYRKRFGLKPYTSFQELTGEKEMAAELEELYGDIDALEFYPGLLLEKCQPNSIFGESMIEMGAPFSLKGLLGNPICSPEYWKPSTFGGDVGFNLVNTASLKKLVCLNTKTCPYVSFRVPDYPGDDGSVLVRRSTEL
In short: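 Cells were in DMEM with 10% FBS and adhered for 2 h at 37 °C. They were pretreated with compound (10 µM; 0.1-1 µM where inhibition exceeded 50%) for 15 min, then given 15 µM arachidonic acid for 30 min at 37 °C. Supernatant PGE2 was measured by RIA. Triplicate wells were used and the mean of three experiments reported. IC50 came from a variable-slope sigmoidal fit.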

[5] = molecular target: T2, Prostaglandin G/H synthase 2 (Homo sapiens) (UniProt P35354); assay: (§1) Inhibition of COX2 in human whole blood assessed as reduction in LPS-induced PGE2 generation pre-treated prior to LPS-challenge
T2 sequence (whole entry): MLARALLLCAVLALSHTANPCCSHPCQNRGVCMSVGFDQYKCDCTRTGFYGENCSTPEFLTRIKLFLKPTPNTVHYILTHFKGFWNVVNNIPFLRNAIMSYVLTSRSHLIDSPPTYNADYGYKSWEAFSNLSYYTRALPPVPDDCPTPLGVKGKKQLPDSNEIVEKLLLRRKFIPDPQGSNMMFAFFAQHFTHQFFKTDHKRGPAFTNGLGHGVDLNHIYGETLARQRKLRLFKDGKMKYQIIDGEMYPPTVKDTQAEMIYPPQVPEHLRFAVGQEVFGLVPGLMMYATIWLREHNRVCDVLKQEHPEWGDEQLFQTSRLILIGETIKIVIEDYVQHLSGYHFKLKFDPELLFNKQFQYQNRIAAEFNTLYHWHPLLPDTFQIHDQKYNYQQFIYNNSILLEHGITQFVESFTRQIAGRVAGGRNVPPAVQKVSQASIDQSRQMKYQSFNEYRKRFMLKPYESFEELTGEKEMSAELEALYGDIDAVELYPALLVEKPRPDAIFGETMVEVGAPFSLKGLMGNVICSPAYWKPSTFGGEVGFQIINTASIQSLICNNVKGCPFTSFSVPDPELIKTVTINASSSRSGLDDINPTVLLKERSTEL
In short: (§2)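 Heparinized whole blood came from three healthy volunteers pretreated with aspirin 300 mg 48 h before sampling to suppress platelet COX-1. Compounds in DMSO were added at 0.1-300 µM final. Blood was incubated with LPS 10 µg/mL for 24 h at 37 °C. Plasma PGE2 was measured by RIA.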

[6] = molecular target: T3, Prostaglandin G/H synthase 2 (Homo sapiens, UniProt P35354); assay: as §1; in short: as §2
T3 sequence (P35354 whole entry): T2 sequence (whole entry)

J774 = assay: Selectivity index, ratio of IC50 for COX1 in mouse J774 cells […]; assay type: cell-based
Rattus norvegicus [7] = assay: Antiinflammatory activity in Sprague-Dawley/Wistar rat assessed as decrease in carrageenan-induced hyperalgesia at 10 mg/kg, po administered 4 hrs after carrageenan-challenge measured after 30 mins (reference value: 34.8 +/- 3.0 g); assay type: functional
Rattus norvegicus [8] = assay: Antiinflammatory activity in Sprague-Dawley/Wistar osteoarthritis model rat assessed as decrease in monoiodoacetate-induced hyperalgesia at 20 mg/kg, po bid for 14 days administered from day of monoiodoacetate-challenge followed by additional compound treatment after 30 mins […] by paw pressure test (reference value: 30.4 +/- 3.1 g); assay type: functional
Rattus norvegicus [9] = assay: Antiinflammatory activity in Sprague-Dawley/Wistar rat assessed as decrease in carrageenan-induced hyperalgesia at 20 mg/kg, po administered 4 hrs after carrageenan-challenge measured after 120 mins (reference value: 31.4 +/- 3.7 g); assay type: functional
Rattus norvegicus [10] = assay: Antiinflammatory activity in Sprague-Dawley/Wistar osteoarthritis model rat assessed as decrease in monoiodoacetate-induced hyperalgesia at 20 mg/kg, po bid for 14 days administered from day of monoiodoacetate-challenge […] post by paw pressure test (reference value: 32.6 +/- 2.9 g); assay type: functional
Rattus norvegicus [11] = assay: Antiinflammatory activity in Sprague-Dawley/Wistar rat assessed as decrease in carrageenan-induced hyperalgesia at 20 mg/kg, po administered 4 hrs after carrageenan-challenge measured after 60 mins (reference value: 33.9 +/- 3.7 g); assay type: functional

Chain of Prostaglandin G/H synthase 1 (Homo sapiens, UniProt P23219) (P23219 whole entry): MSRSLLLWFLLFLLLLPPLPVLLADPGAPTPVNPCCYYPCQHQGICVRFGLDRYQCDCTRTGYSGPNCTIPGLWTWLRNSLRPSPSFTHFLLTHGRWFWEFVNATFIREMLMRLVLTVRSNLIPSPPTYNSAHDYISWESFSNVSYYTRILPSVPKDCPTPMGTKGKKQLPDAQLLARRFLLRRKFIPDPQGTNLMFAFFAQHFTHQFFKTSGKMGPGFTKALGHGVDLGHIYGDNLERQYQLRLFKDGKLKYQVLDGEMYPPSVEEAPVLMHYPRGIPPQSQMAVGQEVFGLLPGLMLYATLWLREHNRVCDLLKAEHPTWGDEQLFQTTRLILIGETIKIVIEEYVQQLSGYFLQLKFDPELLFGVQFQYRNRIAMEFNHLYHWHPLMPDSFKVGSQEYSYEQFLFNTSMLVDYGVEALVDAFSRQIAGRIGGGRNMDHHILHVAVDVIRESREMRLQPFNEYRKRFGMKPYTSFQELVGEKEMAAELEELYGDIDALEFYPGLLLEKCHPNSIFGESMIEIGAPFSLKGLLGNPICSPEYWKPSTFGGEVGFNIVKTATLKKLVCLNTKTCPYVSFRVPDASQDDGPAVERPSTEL

**Q.** Which Activity (Rattus norvegicus [1]) does the source give for `Cc1c(CCOCCO[N+](=O)[O-])cc(-c2ccc(S(C)(=O)=O)cc2)n1-c1ccc(F)cc1` here?
**A.** 56.8 g

**Q.** And the IC50 (Aorta)?
**A.** ≥ 10 µM

**Q.** And the pIC50 (Aorta)?
**A.** Dose-dependent effect

**Q.** What about the Activity (Rattus norvegicus [2]) of the same compound?
**A.** 48.3 g

**Q.** And the IC50 [3]?
**A.** 31.2 µM

**Q.** And the IC80 [3]?
**A.** 63.3 µM

**Q.** And the inhibition [3]?
**A.** Dose-dependent effect

**Q.** And the IC50 [4]?
**A.** > 10 µM

**Q.** What about the IC80 [5] of the same compound?
**A.** 2.26 µM

**Q.** And the inhibition [5]?
**A.** Dose-dependent effect

**Q.** And the IC50 [6]?
**A.** 0.64 µM

**Q.** What about the Ratio IC50 (J774) of the same compound?
**A.** > 714

**Q.** And the Activity (Rattus norvegicus [7])?
**A.** 55.1 g

**Q.** What about the Activity (Rattus norvegicus [8]) of the same compound?
**A.** 45.1 g

**Q.** What about the Activity (Rattus norvegicus [9]) of the same compound?
**A.** 43.8 g

**Q.** And the Activity (Rattus norvegicus [10])?
**A.** 43.5 g

**Q.** What about the Activity (Rattus norvegicus [11]) of the same compound?
**A.** 49.2 g

Reference: ChEMBL document CHEMBL2331234, “Novel analgesic/anti-inflammatory agents: 1,5-diarylpyrrole nitrooxyalkyl ethers and related compounds as cyclooxygenase-2 inhibiting nitric oxide donors” (J Med Chem, 2013)
